pEC50, pIC50: −log10 of the molar value. Where a SMILES comes first, the peptide text is derived from it. [ ]: non-standard residue; d: D form. Bip = N[C@@H](Cc1ccc(-c2ccccc2)cc1)C(=O)O; Cha = N[C@@H](CC1CCCCC1)C(=O)O; Aib = CC(C)(N)C(=O)O
Experiments:
[1] = target: T1, Pituitary adenylate cyclase-activating polypeptide type I receptor (Homo sapiens, UniProt P41586); test: Agonist activity at human recombinant PAC1 receptor expressed in CHO cells assessed as PACAP38-induced calcium mobilization by FLIPR assay relative to PACAP38; assay type: functional, cell-based
Outline: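 CHO cells stably expressing recombinant human PAC1, plated 24 h before assay, loaded with fluo-4 AM for 60 min at 37 °C in the dark, then rinsed into HBSS for 15 min at 37 °C. Peptide was added 18 s into a 150 s read (ex 480/em 525 nm), at final concentrations of 1 × 10-12 to 1 × 10^-5 M. Response was normalised to 1 × 10^-5 M PACAP38 on each plate. EC50 and efficacy came from nonlinear regression; 4-10 independent assays in duplicate.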
Target sequence in this assay (P41586 21-468 limits assumed): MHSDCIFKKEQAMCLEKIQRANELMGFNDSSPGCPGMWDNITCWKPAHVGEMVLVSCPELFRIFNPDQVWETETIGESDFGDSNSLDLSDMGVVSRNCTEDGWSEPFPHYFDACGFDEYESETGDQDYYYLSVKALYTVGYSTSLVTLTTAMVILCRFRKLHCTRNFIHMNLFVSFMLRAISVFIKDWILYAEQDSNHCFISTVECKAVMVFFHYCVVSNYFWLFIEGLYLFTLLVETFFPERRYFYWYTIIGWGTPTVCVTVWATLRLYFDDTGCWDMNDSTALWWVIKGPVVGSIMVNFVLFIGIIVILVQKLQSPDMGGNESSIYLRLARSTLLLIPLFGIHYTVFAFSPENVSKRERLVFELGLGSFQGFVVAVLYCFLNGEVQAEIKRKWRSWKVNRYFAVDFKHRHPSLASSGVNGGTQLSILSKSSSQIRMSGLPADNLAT

[2] = target: T1, Pituitary adenylate cyclase-activating polypeptide type I receptor; test: Displacement of [125I]Ac-PACAP27 from human recombinant PAC1 receptor expressed in CHO cells by gamma- counter; assay type: cell-based
Target sequence in this assay (P41586 whole entry): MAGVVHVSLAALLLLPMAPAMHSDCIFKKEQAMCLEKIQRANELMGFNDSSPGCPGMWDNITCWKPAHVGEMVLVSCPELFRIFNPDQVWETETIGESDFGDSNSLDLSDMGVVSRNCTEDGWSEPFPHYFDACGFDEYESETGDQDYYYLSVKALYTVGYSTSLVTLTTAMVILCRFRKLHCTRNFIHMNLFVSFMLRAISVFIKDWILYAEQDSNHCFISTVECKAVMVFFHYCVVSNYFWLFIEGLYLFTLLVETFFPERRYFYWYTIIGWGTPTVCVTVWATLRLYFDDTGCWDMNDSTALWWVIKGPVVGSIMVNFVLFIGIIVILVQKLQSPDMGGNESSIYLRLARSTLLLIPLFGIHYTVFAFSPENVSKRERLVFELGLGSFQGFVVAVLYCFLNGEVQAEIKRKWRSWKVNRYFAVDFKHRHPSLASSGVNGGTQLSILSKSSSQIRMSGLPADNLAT

[3] = target: T1, Pituitary adenylate cyclase-activating polypeptide type I receptor; test: Agonist activity at human recombinant PAC1 receptor expressed in CHO cells assessed as PACAP38-induced calcium mobilization by FLIPR assay; assay type: functional, cell-based
Outline: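 CHO cells stably expressing recombinant human PAC1, plated 24 h before assay, loaded with fluo-4 AM for 60 min at 37 °C in the dark, then rinsed into HBSS for 15 min at 37 °C. EC50 and efficacy came from nonlinear regression; 4-10 independent assays in duplicate.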
Target sequence in this assay (P41586 whole entry): as above

Structure (SMILES)	Emax [1] [%]	pIC50 [2]	pEC50 [3]
CC[C@H](C)[C@H](NC(=O)CNC(=O)[C@H](CC(=O)O)N(C)C(=O)[C@H](CO)NC(=O)[C@@H](N)Cc1cnc[nH]1)C(=O)N[C@@H](Cc1ccccc1)C(=O)N[C@H](C(=O)N[C@@H](CC(=O)O)C(=O)N[C@@H](CO)C(=O)N[C@@H](Cc1ccc(O)cc1)C(=O)N[C@@H](CO)C(=O)N[C@@H](CCCNC(=N)N)C(=O)N[C@@H](Cc1ccc(O)cc1)C(=O)N[C@@H](CCCNC(=N)N)C(=O)N[C@@H](CCCCN)C(=O)N[C@@H](CCC(N)=O)C(=O)N[C@@H](CCSC)C(=O)N[C@@H](C)C(=O)N[C@H](C(=O)N[C@@H](CCCCN)C(=O)N[C@@H](CCCCN)C(=O)N[C@@H](Cc1ccc(O)cc1)C(=O)N[C@@H](CC(C)C)C(=O)N[C@@H](C)C(=O)N[C@@H](C)C(=O)N[C@H](C(=O)N[C@@H](CC(C)C)C(N)=O)C(C)C)C(C)C)[C@@H](C)O	89.2	7.60	6.38
CC[C@H](C)[C@H](NC(=O)CNC(=O)[C@H](CC(=O)O)NC(=O)[C@H](CO)NC(=O)[C@@H](N)Cc1cnc[nH]1)C(=O)N[C@@H](C)C(=O)N[C@H](C(=O)N[C@@H](CC(=O)O)C(=O)N[C@@H](CO)C(=O)N[C@@H](Cc1ccc(O)cc1)C(=O)N[C@@H](CO)C(=O)N[C@@H](CCCNC(=N)N)C(=O)N[C@@H](Cc1ccc(O)cc1)C(=O)N[C@@H](CCCNC(=N)N)C(=O)N[C@@H](CCCCN)C(=O)N[C@@H](CCC(N)=O)C(=O)N[C@@H](CCSC)C(=O)N[C@@H](C)C(=O)N[C@H](C(=O)N[C@@H](CCCCN)C(=O)N[C@@H](CCCCN)C(=O)N[C@@H](Cc1ccc(O)cc1)C(=O)N[C@@H](CC(C)C)C(=O)N[C@@H](C)C(=O)N[C@@H](C)C(=O)N[C@H](C(=O)N[C@@H](CC(C)C)C(N)=O)C(C)C)C(C)C)[C@@H](C)O	65.3	5.88	6.34
CC[C@H](C)[C@H](NC(=O)CNC(=O)[C@H](CC(=O)O)NC(=O)C(C)(C)NC(=O)[C@@H](N)Cc1cnc[nH]1)C(=O)N[C@@H](Cc1ccccc1)C(=O)N[C@H](C(=O)N[C@@H](CC(=O)O)C(=O)N[C@@H](CO)C(=O)N[C@@H](Cc1ccc(O)cc1)C(=O)N[C@@H](CO)C(=O)N[C@@H](CCCNC(=N)N)C(=O)N[C@@H](Cc1ccc(O)cc1)C(=O)N[C@@H](CCCNC(=N)N)C(=O)N[C@@H](CCCCN)C(=O)N[C@@H](CCC(N)=O)C(=O)N[C@@H](CCSC)C(=O)N[C@@H](C)C(=O)N[C@H](C(=O)N[C@@H](CCCCN)C(=O)N[C@@H](CCCCN)C(=O)N[C@@H](Cc1ccc(O)cc1)C(=O)N[C@@H](CC(C)C)C(=O)N[C@@H](C)C(=O)N[C@@H](C)C(=O)N[C@H](C(=O)N[C@@H](CC(C)C)C(=O)NCC(=O)N[C@@H](CCCCN)C(=O)N[C@@H](CCCNC(=N)N)C(=O)N[C@@H](Cc1ccc(O)cc1)C(=O)N[C@@H](CCCCN)C(=O)N[C@@H](CCC(N)=O)C(=O)N[C@@H](CCCNC(=N)N)C(=O)N[C@H](C(=O)N[C@@H](CCCCN)C(=O)N[C@@H](CC(N)=O)C(=O)N[C@@H](CCCCN)C(N)=O)C(C)C)C(C)C)C(C)C)[C@@H](C)O (H-H[Aib]DGIFTDSYSRYRKQMAVKKYLAAVLGKRYKQRVKNK-NH2)	94.8	8.14	8.37
CC[C@H](C)[C@H](NC(=O)CNC(=O)[C@H](CC(=O)O)N(C)C(=O)[C@H](CO)NC(=O)[C@@H](N)Cc1cnc[nH]1)C(=O)N[C@@H](Cc1ccccc1)C(=O)N[C@H](C(=O)N[C@@H](CC(=O)O)C(=O)N[C@@H](CO)C(=O)N[C@@H](Cc1ccc(O)cc1)C(=O)N[C@@H](CO)C(=O)N[C@@H](CCCNC(=N)N)C(=O)N[C@@H](Cc1ccc(O)cc1)C(=O)N[C@@H](CCCNC(=N)N)C(=O)N[C@@H](CCCCN)C(=O)N[C@@H](CCC(N)=O)C(=O)N[C@@H](CCSC)C(=O)N[C@@H](C)C(=O)N[C@H](C(=O)N[C@@H](CCCCN)C(=O)N[C@@H](CCCCN)C(=O)N[C@@H](Cc1ccc(O)cc1)C(=O)N[C@@H](CC(C)C)C(=O)N[C@@H](C)C(=O)N[C@@H](C)C(=O)N[C@H](C(=O)N[C@@H](CC(C)C)C(=O)NCC(=O)N[C@@H](CCCCN)C(=O)N[C@@H](CCCNC(=N)N)C(=O)N[C@@H](Cc1ccc(O)cc1)C(=O)N[C@@H](CCCCN)C(=O)N[C@@H](CCC(N)=O)C(=O)N[C@@H](CCCNC(=N)N)C(=O)N[C@H](C(=O)N[C@@H](CCCCN)C(=O)N[C@@H](CC(N)=O)C(=O)N[C@@H](CCCCN)C(N)=O)C(C)C)C(C)C)C(C)C)[C@@H](C)O	92.5	7.98	6.66
CC[C@H](C)[C@H](NC(=O)CNC(=O)[C@H](CC(=O)O)NC(=O)[C@H](CO)NC(=O)[C@@H](N)Cc1cnc[nH]1)C(=O)N[C@@H](CC1CCCCC1)C(=O)N[C@H](C(=O)N[C@@H](CC(=O)O)C(=O)N[C@@H](CO)C(=O)N[C@@H](Cc1ccc(O)cc1)C(=O)N[C@@H](CO)C(=O)N[C@@H](CCCNC(=N)N)C(=O)N[C@@H](Cc1ccc(O)cc1)C(=O)N[C@@H](CCCNC(=N)N)C(=O)N[C@@H](CCCCN)C(=O)N[C@@H](CCC(N)=O)C(=O)N[C@@H](CCSC)C(=O)N[C@@H](C)C(=O)N[C@H](C(=O)N[C@@H](CCCCN)C(=O)N[C@@H](CCCCN)C(=O)N[C@@H](Cc1ccc(O)cc1)C(=O)N[C@@H](CC(C)C)C(=O)N[C@@H](C)C(=O)N[C@@H](C)C(=O)N[C@H](C(=O)N[C@@H](CC(C)C)C(=O)NCC(=O)N[C@@H](CCCCN)C(=O)N[C@@H](CCCNC(=N)N)C(=O)N[C@@H](Cc1ccc(O)cc1)C(=O)N[C@@H](CCCCN)C(=O)N[C@@H](CCC(N)=O)C(=O)N[C@@H](CCCNC(=N)N)C(=O)N[C@H](C(=O)N[C@@H](CCCCN)C(=O)N[C@@H](CC(N)=O)C(=O)N[C@@H](CCCCN)C(N)=O)C(C)C)C(C)C)C(C)C)[C@@H](C)O (H-HSDGI[Cha]TDSYSRYRKQMAVKKYLAAVLGKRYKQRVKNK-NH2)	97.7	8.18	8.59
CC[C@H](C)[C@H](NC(=O)CNC(=O)[C@H](CC(=O)O)NC(=O)[C@H](CO)NC(=O)[C@@H](N)Cc1cnc[nH]1)C(=O)N[C@@H](Cc1ccc(-c2ccccc2)cc1)C(=O)N[C@H](C(=O)N[C@@H](CC(=O)O)C(=O)N[C@@H](CO)C(=O)N[C@@H](Cc1ccc(O)cc1)C(=O)N[C@@H](CO)C(=O)N[C@@H](CCCNC(=N)N)C(=O)N[C@@H](Cc1ccc(O)cc1)C(=O)N[C@@H](CCCNC(=N)N)C(=O)N[C@@H](CCCCN)C(=O)N[C@@H](CCC(N)=O)C(=O)N[C@@H](CCSC)C(=O)N[C@@H](C)C(=O)N[C@H](C(=O)N[C@@H](CCCCN)C(=O)N[C@@H](CCCCN)C(=O)N[C@@H](Cc1ccc(O)cc1)C(=O)N[C@@H](CC(C)C)C(=O)N[C@@H](C)C(=O)N[C@@H](C)C(=O)N[C@H](C(=O)N[C@@H](CC(C)C)C(=O)NCC(=O)N[C@@H](CCCCN)C(=O)N[C@@H](CCCNC(=N)N)C(=O)N[C@@H](Cc1ccc(O)cc1)C(=O)N[C@@H](CCCCN)C(=O)N[C@@H](CCC(N)=O)C(=O)N[C@@H](CCCNC(=N)N)C(=O)N[C@H](C(=O)N[C@@H](CCCCN)C(=O)N[C@@H](CC(N)=O)C(=O)N[C@@H](CCCCN)C(N)=O)C(C)C)C(C)C)C(C)C)[C@@H](C)O (H-HSDGI[Bip]TDSYSRYRKQMAVKKYLAAVLGKRYKQRVKNK-NH2)	105	8.27	8.96
CC[C@H](C)[C@H](NC(=O)CNC(=O)[C@H](CC(=O)O)NC(=O)[C@@H]1C[C@@H](O)CN1C(=O)[C@@H](N)Cc1cnc[nH]1)C(=O)N[C@@H](Cc1ccccc1)C(=O)N[C@H](C(=O)N[C@@H](CC(=O)O)C(=O)N[C@@H](CO)C(=O)N[C@@H](Cc1ccc(O)cc1)C(=O)N[C@@H](CO)C(=O)N[C@@H](CCCNC(=N)N)C(=O)N[C@@H](Cc1ccc(O)cc1)C(=O)N[C@@H](CCCNC(=N)N)C(=O)N[C@@H](CCCCN)C(=O)N[C@@H](CCC(N)=O)C(=O)N[C@@H](CCSC)C(=O)N[C@@H](C)C(=O)N[C@H](C(=O)N[C@@H](CCCCN)C(=O)N[C@@H](CCCCN)C(=O)N[C@@H](Cc1ccc(O)cc1)C(=O)N[C@@H](CC(C)C)C(=O)N[C@@H](C)C(=O)N[C@@H](C)C(=O)N[C@H](C(=O)N[C@@H](CC(C)C)C(N)=O)C(C)C)C(C)C)[C@@H](C)O	89.2	8.07	8.64
CC[C@H](C)[C@H](NC(=O)CNC(=O)[C@H](C)NC(=O)[C@H](CO)NC(=O)[C@@H](N)Cc1cnc[nH]1)C(=O)N[C@@H](Cc1ccccc1)C(=O)N[C@H](C(=O)N[C@@H](CC(=O)O)C(=O)N[C@@H](CO)C(=O)N[C@@H](Cc1ccc(O)cc1)C(=O)N[C@@H](CO)C(=O)N[C@@H](CCCNC(=N)N)C(=O)N[C@@H](Cc1ccc(O)cc1)C(=O)N[C@@H](CCCNC(=N)N)C(=O)N[C@@H](CCCCN)C(=O)N[C@@H](CCC(N)=O)C(=O)N[C@@H](CCSC)C(=O)N[C@@H](C)C(=O)N[C@H](C(=O)N[C@@H](CCCCN)C(=O)N[C@@H](CCCCN)C(=O)N[C@@H](Cc1ccc(O)cc1)C(=O)N[C@@H](CC(C)C)C(=O)N[C@@H](C)C(=O)N[C@@H](C)C(=O)N[C@H](C(=O)N[C@@H](CC(C)C)C(=O)NCC(=O)N[C@@H](CCCCN)C(=O)N[C@@H](CCCNC(=N)N)C(=O)N[C@@H](Cc1ccc(O)cc1)C(=O)N[C@@H](CCCCN)C(=O)N[C@@H](CCC(N)=O)C(=O)N[C@@H](CCCNC(=N)N)C(=O)N[C@H](C(=O)N[C@@H](CCCCN)C(=O)N[C@@H](CC(N)=O)C(=O)N[C@@H](CCCCN)C(N)=O)C(C)C)C(C)C)C(C)C)[C@@H](C)O (H-HSAGIFTDSYSRYRKQMAVKKYLAAVLGKRYKQRVKNK-NH2)	64.1	7.01	5.00
